Format in all cases: functional
Assay [1] relates to SK-OV-3. Briefly: Growth inhibition of human SKOV3 cells. Put shortly:
(§1)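 Part of the NCI DTP 60-cell-line panel. After the single-dose stage, cells were tested at five doses. Read-out is the GI50, the concentration giving 50% inhibition of cell growth, derived for each cell line.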

In assay [2] the test system is MDA-MB-435. As to the kind of experiment: Growth inhibition of human MDA-MB-435 cells. Put shortly: as §1
The subject of assay [3] is SR. Briefly: Growth inhibition of human SR cells. Put shortly:
(§2)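 This is the second, five-dose stage of the NCI DTP 60-cell-line screen. GI50 is the concentration that inhibits cell growth by 50%, derived for each cell line.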

Assay [4] deals with HCT-15. As to the kind of experiment: Growth inhibition of human HCT15 cells. Put shortly: (§3)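 NCI DTP 60-cell-line screen, second stage: five-dose testing across the human tumour panel. GI₅₀ taken as the concentration needed to inhibit cell growth by 50% in each cell line.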
In assay [5] the test system is T47D. As to the kind of experiment: Growth inhibition of human T47D cells. In a few lines: as §2
For assay [6], the system named is SF-295. As to the kind of experiment: Growth inhibition of human SF295 cells. Put shortly:
as §1

The test system of assay [7] is HCC 2998. Briefly: Growth inhibition of human HCC2998 cells. Put shortly: as §3
The subject of assay [8] is BT-549. As to the kind of experiment: Growth inhibition of human BT549 cells. Put shortly: as §3
Assay [9] concerns NCI-H460. Briefly: Growth inhibition of human NCI-H460 cells. Put shortly: as §1
The subject of assay [10] is SF-268. Briefly: Growth inhibition of human SF268 cells. Put shortly:
as §1

Assay [11] has as its system EKVX. As to the kind of experiment: Growth inhibition of human EKVX cells. Put shortly: as §3
The subject of assay [12] is A498. Briefly: Growth inhibition of human A498 cells. Put shortly: as §3
Assay [13] has as its system 786-0. Briefly: Growth inhibition of human 786-0 cells. In a few lines: as §3
Assay [14] relates to SNB-75. Briefly: Growth inhibition of human SNB75 cells. Put shortly:
as §2

A short description of assay [15]: Growth inhibition of human RPMI8266 cells. In a few lines:
as §1

Assay [16] concerns Malme-3M. As to the kind of experiment: Growth inhibition of human MALME-3M cells. Put shortly:
as §3

The subject of assay [17] is A549. Briefly: Growth inhibition of human A549 cells. Put shortly:
as §3

Assay [18] concerns NCI-H226. Briefly: Growth inhibition of human NCI-H226 cells. Put shortly:
as §1

Assay [19] deals with OVCAR-3. Briefly: Growth inhibition of human OVCAR3 cells. Put shortly: as §1
Assay [20] relates to TK-10. Briefly: Growth inhibition of human TK10 cells. Put shortly: as §2
The test system of assay [21] is NCI-H23. As to the kind of experiment: Growth inhibition of human NCI-H23 cells. Put shortly: as §1
In assay [22] the test system is LOX IMVI. Briefly: Growth inhibition of human LOXIMVI cells. Put shortly: as §3
Assay [23] deals with DU-145. Briefly: Growth inhibition of human DU145 cells. In a few lines:
as §3

Assay [24] concerns MDA-MB-231. As to the kind of experiment: Growth inhibition of human MDA-MB-231 cells. Put shortly:
as §1

In assay [25] the test system is IGROV-1. As to the kind of experiment: Growth inhibition of human IGROV1 cells. In a few lines:
as §3

Assay [26] has as its system HT-29. Briefly: Growth inhibition of human HT-29 cells. Put shortly: as §3
The subject of assay [27] is SF-539. Briefly: Growth inhibition of human SF539 cells. Put shortly:
as §1

Assay [28] has as its system SN12C. Briefly: Growth inhibition of human SN12C cells. Put shortly: as §2
The subject of assay [29] is U-251. Briefly: Growth inhibition of human U251 cells. Put shortly:
as §2

Assay [30] deals with CCRF-CEM. As to the kind of experiment: Growth inhibition of human CCRF-CEM cells. In a few lines:
as §3

For assay [31], the system named is NCI/ADR-RES. Briefly: Growth inhibition of human NCI/ADR-RES cells. Put shortly:
as §1

For assay [32], the system named is SW-620. As to the kind of experiment: Growth inhibition of human SW620 cells. Put shortly: as §2
Assay [33] relates to IGROV-1. Briefly: Growth inhibition of human IGROV1 cells assessed as cell growth at 10 uM relative to untreated control. Particulars: read-out: Activity. Put shortly: (§4)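 NCI DTP 60-cell-line screen, first stage: a single 10 µM dose of compound given to the human tumour panel. Result reported as percent growth relative to control, on a mean growth graph.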
For assay [34], the system named is Malme-3M. Briefly: Growth inhibition of human MALME-3M cells assessed as cell growth at 10 uM relative to untreated control. Particulars: read-out: Activity. In a few lines: as §4

Experimental findings from ChEMBL document CHEMBL2021842, “COMPARE analysis of the toxicity of an iminoquinone derivative of the imidazo[5,4-f]benzimidazoles with NAD(P)H:quinone oxidoreductase 1 (NQO1) activity and computational docking of quinones as NQO1 substrates” (Bioorg Med Chem, 2012) are described below.

For orientation: GI50 means the concentration at which growth is held to half of that of the control.

`N=C1c2nc3n(c2C(=O)c2nc4n(c21)CCCC4)CCCC3`: the GI50 in [1] was 33.1 µM; in [2] it was 245 nM; in [3], 8.51 µM; in [4], 2630 nM; in assay [5], 17.4 µM; in assay [6] it was 1740 nM. Further, the GI50 was 4.79 µM in assay [7]; 2040 nM in [8]; 1620 nM in assay [9]; 8.51 µM in [10]; 25.1 µM in assay [11]; 6.03 µM in assay [12]. In addition, the GI50 in [13] was 44.7 µM; in [14], 2190 nM; in assay [15], 25.7 µM; in [16], 1860 nM; in [17], 2040 nM; in [18], 1740 nM. Also, the GI50 in [19] is 20.4 µM; in [20] it was 70.8 µM; in [21], 1380 nM; in assay [22], 562 nM; in assay [23] it was 1410 nM; in [24], 39.8 µM. The GI50 in [25] is 42.7 µM; in assay [26] it was 2750 nM; in assay [27] it was 2570 nM; in assay [28], 1700 nM; in assay [29], 10 µM; in assay [30] it was 49 µM. Besides, the GI50 in assay [31] is 35.5 µM; in assay [32], 3.72 µM.

`O=C1c2nc3n(c2C(=O)c2nc4n(c21)CCCC4)CCCC3`: the values for the growth at 10 µM in assay [33] and in [34] were 107% and 79.6%, respectively.
